Published values gathered from unrelated publications.
Each line is one published result; the experiments were not run side by side.
Organism: Escherichia coli
Effect on: microbial growth

| Compound | method | cells | strain | time | notes | MIC |
| --- | --- | --- | --- | --- | --- | --- |
| CC1(C)S[C@@H]2[C@H](NC(=O)[C@H](N)c3ccccc3)C(=O)N2[C@H]1C(=O)O | broth dilution |  | ATCC25922 |  |  | 8 µg/mL |
| Clc1ccccc1NCc1ccc(Oc2ccccn2)cc1 |  |  |  |  |  | > 25 µg/mL |
| Cc1c(CN(C)C(=O)/C=C/c2cnc3c(c2)CC(CCN)C(=O)N3)oc2ccccc12.Cl (stereo not drawn) | broth dilution |  | BAA2471 |  | clinical isolate | 4 µg/mL |
| Cc1ccc2nc(-c3ccc(N(C)C)cc3)[nH]c2c1 | broth dilution |  | ATCC25922 |  |  | 64 µg/mL |
| N=C(N)c1ccc(OCCCCCCCCCOc2ccc(C(=N)N)cc2)cc1 | broth dilution |  | BW25113 |  |  | > 25 µg/mL |
| C=CCn1c(-c2ccc([N+](=O)[O-])cc2)nc2ccccc21 | broth dilution |  | ATCC25922 |  |  | 64 µg/mL |
| C[C@H]1[C@H](NC(=O)/C(=N\OC(C)(C)C(=O)O)c2csc(N)n2)C(=O)N1S(=O)(=O)O | agar dilution |  | ATCC25 |  |  | 0.06 µg/mL |
| Clc1ccc(-c2nc3ccccc3[nH]2)c(Cl)c1 | broth dilution |  | ATCC25922 |  |  | 128 µg/mL |
| CC(C)Oc1c(NC(=O)c2ccc(NC(=O)[C@H](CC(N)=O)NC(=O)c3ccc(NC(=O)c4cc(C#N)cn4C)cc3)cc2)ccc(C(=O)Nc2ccc(C(=O)O)cc2)c1O |  |  | DSM1116 |  |  | ≤ 0.03 µg/mL |
| C=CCn1c(-c2ccc(OC)c(OC)c2)nc2ccccc21 | broth dilution |  | ATCC25922 |  |  | 128 µg/mL |
| CC(C)COc1c(NC(=O)c2ccc(NC(=O)[C@H](CC(N)=O)NC(=O)c3ccc(NC(=O)c4ccc(C#N)cc4)cc3)cc2)ccc(C(=O)Nc2ccc(C(=O)O)cc2)c1O |  |  | DSM1116 |  |  | 0.25 µg/mL |
| CCOc1ccc(-c2nc3cc(-c4nc5cc(N6CCN(C)CC6)ccc5[nH]4)ccc3[nH]2)cc1 | broth dilution |  | 25922 | 24 h |  | 8 to 16 µg/mL |
| C=CCn1c(-c2ccc(Cl)c(Cl)c2)nc2ccccc21 | broth dilution |  | ATCC25922 |  |  | 64 µg/mL |
| C/C(=C\c1ccc(O)cc1)C(=O)Nc1ccc(C(=O)N[C@@H](CC(N)=O)C(=O)Nc2ccc(C(=O)Nc3ccc(C(=O)Nc4ccc(C(=O)O)cc4)c(O)c3OC(C)C)cc2)cc1 |  |  | DSM1116 |  |  | 0.25 µg/mL |
| COc1c(C)c(OCc2ccccc2)c(C)c(O)c1C(=O)/C=C/c1ccccc1 | broth dilution |  | ATCC25922 |  |  | 5000 µg/mL |
| CC(C)Oc1c(-n2cc(-c3ccc(NC(=O)C(CC(N)=O)NC(=O)c4ccc(NC(=O)c5ccc(C#N)cc5)cc4)cc3)nn2)ccc(C(=O)Nc2ccc(C(=O)O)cc2)c1O (stereo not drawn) |  |  | DSM1116 |  |  | 0.06 µg/mL |
| C[C@@H](O)[C@H]1C(=O)N2C(C(=O)O)=C(S[C@@H]3CN[C@H](C(=O)N(C)C)C3)[C@H](C)[C@H]12 | broth dilution |  | KCTC1682 | 16 h |  | 0.5 µM |
| O=C(CCCCCCCC[P+](c1ccccc1)(c1ccccc1)c1ccccc1)Nc1ccc(O)c(O)c1.[Br-] | broth dilution |  | ATCC25922 | 18 h |  | > 32 µg/mL |
| N=C(N)c1ccc(OCCC(CCOc2ccc(C(=N)N)cc2)c2ccccc2)cc1 (stereo not drawn) |  |  | BW25113 |  |  | > 200 µg/mL |
| Cc1ccc(C)n1-c1ccc(-c2nnc(-c3ccccc3Cl)[nH]2)cc1 | broth dilution |  | ATCC10536 | 18 h |  | 250 µg/mL |
| O=C(CCc1cc(O)c(O)c(O)c1)NCCCCCCCC[P+](c1ccccc1)(c1ccccc1)c1ccccc1.[Br-] | broth dilution |  | ATCC25922 | 18 h |  | > 32 µg/mL |
| CC(C)Oc1c(NC(=O)c2ccc(NC(=O)[C@H](CC(N)=O)NC(=O)c3ccc(NC(=O)c4ccc(C5(C(F)(F)F)N=N5)cc4)cc3)cc2)ccc(C(=O)Nc2ccc(C(=O)O)cc2)c1O |  |  | DSM1116 |  |  | 16 µg/mL |
| O=C(Nc1ccc2c(c1)OC(F)(F)O2)Nc1ccc(Cl)c(C(F)(F)F)c1 |  |  | CFT073 |  |  | > 100 µM |
| CC(C)Oc1c(NC(=O)c2ccc(NC(=O)[C@H](CC(N)=O)NC(=O)c3ccc(NC(=O)c4ccc(C#N)cc4)cc3)cc2)ccc(C(=O)O)c1O |  |  | DSM1116 |  |  | > 64 µg/mL |
| O=C(O)c1cn(C2CC2)c2cc(N3CCNCC3)c(F)cc2c1=O | broth dilution |  | ATCC10536 | 18 h |  | ≤ 1 µg/mL |
| CC(C)Oc1c(NC(=O)c2ccc(NC(=O)[C@H](CC(N)=O)NC(=O)c3ccc(NC(=O)CCc4ccc(C#N)cc4)cc3)cc2)ccc(C(=O)Nc2ccc(C(=O)O)cc2)c1O |  |  | DSM1116 |  |  | 0.125 µg/mL |
| N=C(N)c1ccc(OCc2cc(COc3ccc(C(=N)N)cc3)cc(-c3ccccc3)c2)cc1 | broth dilution |  | W3110 |  |  | 100 µg/mL |

| Compound | method | cells | strain | time | notes | MIC |
| --- | --- | --- | --- | --- | --- | --- |
| Clc1ccc(-c2nc3ccccc3n2Cc2ccccc2)cc1Cl | broth dilution |  | ATCC25922 |  |  | 64 µg/mL |
| CCCCCCC/C=C/C(=O)N1CC(=O)/C(=C(\C)O)C1=O |  | K12 | K12 |  |  | > 200 µg/mL |
| N=C(N)c1ccc(OCc2ccc(COc3ccc(C(=N)N)cc3)cc2)cc1 |  |  | BW25113 | 20 h |  | > 200 µg/mL |
| COc1c(C)c(OC(C)=O)c(C)c(OC(C)=O)c1C(=O)/C=C/c1ccccc1 | broth dilution |  | ATCC25922 |  |  | 5000 µg/mL |
| Cc1ccc2nc(-c3ccc(Cl)cc3)n(Cc3ccccc3)c2c1 | broth dilution |  | ATCC25922 |  |  | 16 µg/mL |
| NC1CCCCc2c1[nH]c1cc(Cl)c(Cl)cc21 (stereo not drawn) | broth dilution |  | ATCC25922 |  |  | 8 µg/mL |
| CCCCCCC/C=C/C(=O)N1C(=O)/C(=C(/C)O)C(=O)C1Cc1ccc(OC(C)(C)C)cc1 (stereo not drawn) |  | K12 | K12 |  |  | > 200 µg/mL |
| N=C(N)c1ccc(OCc2ccc(-c3ccccc3)cc2COc2ccc(C(=N)N)cc2)cc1 | broth dilution |  | ATCC25922 |  |  | 200 µg/mL |
| COc1c(C)c(OC(=O)c2ccc(C)cc2)c(C)c(O)c1C(=O)/C=C/c1ccccc1 | broth dilution |  | ATCC25922 |  |  | 5000 µg/mL |
| NCCCNC1CCCCc2c1[nH]c1ccc(Br)cc21 (stereo not drawn) | broth dilution |  | ATCC25922 |  |  | 16 µg/mL |
| O=C(O)c1cn(C2CC2)c2cc(N3CCNCC3)c(F)cc2c1=O |  |  |  |  |  | 1.6 µg/mL |
| O=C1NN=C(N=Cc2ccc(O)cc2O)C1=NNn1c(-c2ccccc2)nc2ccccc2c1=O | broth dilution |  |  | 24 h |  | 53.5 µM |
| CCCCCCC#Cc1cncc(-c2nnc(SCc3ccc([N+](=O)[O-])cc3)n2C)c1 |  |  |  |  |  | ≥ 20 µg/mL |
| CC1=NN(CNC(=O)c2ccccc2)C(=O)C1=NNn1c(-c2ccccc2)nc2ccccc2c1=O | broth dilution |  |  | 24 h |  | 51.9 µM |
| O=C(Nc1ncc([N+](=O)[O-])s1)c1cc2ccccc2s1 |  |  |  |  |  | < 50 µM |
| N=C(N)c1ccc(OCCCCCOc2ccc(C(=N)N)cc2)cc1 | broth dilution |  | BW25113 |  |  | 200 µg/mL |
| CC(C)Oc1c(NC(=O)c2ccc(NC(=O)[C@H](CC(N)=O)NC(=O)c3cccc(-c4cccc(C#N)c4)c3)cc2)ccc(C(=O)Nc2ccc(C(=O)O)cc2)c1O |  |  | DSM1116 |  |  | > 64 µg/mL |
| O=[N+]([O-])c1ccc(-c2nc3cc(F)ccc3[nH]2)o1 | broth dilution |  | ATTC25922 |  |  | 4 µg/mL |
| N=C(N)c1cccc(OCc2ccccc2COc2cccc(C(=N)N)c2)c1 |  |  | BW25113 |  |  | > 200 µg/mL |
| Cn1c(SCc2ccc(Cl)cc2)nnc1-c1cncc(C#Cc2ccccc2)c1 |  |  |  |  |  | ≥ 20 µg/mL |
| CCCCCCC/C=C/C(=O)N1C(=O)/C(=C(/C)O)C(=O)C1CCCCN (stereo not drawn) |  | K12 | K12 |  |  | > 200 µg/mL |
| O=[N+]([O-])c1ccc(O)c2ncccc12 | broth dilution |  | ATCC25922 |  |  | 2 µg/mL |
| Brc1ccc(NCc2ccc(Oc3ccccn3)cc2)cc1 |  |  |  |  |  | > 25 µg/mL |
| N=C(N)c1cccc(OCc2ccc(COc3cccc(C(=N)N)c3)cc2)c1 |  |  | BW25113 |  |  | > 200 µg/mL |
| Clc1ccc(Cn2c(-c3ccc(Cl)cc3)nc3ccccc32)cc1 | broth dilution |  | ATCC25922 |  |  | 16 µg/mL |
| Cc1ccc(C)n1-c1ccc(-c2nnc(-c3ccc(Br)cc3)[nH]2)cc1 | broth dilution |  | ATCC10536 | 18 h |  | 125 µg/mL |
| O=C(CCCCCCCCCC[P+](c1ccccc1)(c1ccccc1)c1ccccc1)Nc1ccc(O)c(O)c1.[Br-] | broth dilution |  | ATCC25922 | 18 h |  | > 32 µg/mL |
